Results: ChEMBL document CHEMBL3877272, “Synthesis and anti-mitotic activity of 6,7-dihydro-4H-isothiazolo[4,5-b]pyridin-5-ones: In vivo and cell-based studies” (Eur J Med Chem, 2017)
Calls of active or inactive are those of the source.

What was measured:
[1] = Solubility in seawater assessed as micro-crystal formation at 4 uM by light microscopy; type: physicochemical
Summary of the method: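 Compound from 10 mM DMSO stock diluted 10-fold in 96% EtOH, added to seawater with sea urchin embryos; microcrystal formation checked by light microscopy.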

Paracentrotus lividus [2] = test: Antimitotic activity in sea urchin free-swimming blastulae assessed as microtubule destabilization by measuring embryo spinning exposed 8 to 10 hrs after fertilization measured after 15 mins to 20 hrs; type: functional, Blastula
Summary of the method: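 Free-swimming P. lividus blastulae just after hatching (8–10 h post-fertilization) from same culture, exposed in seawater to 2-fold decreasing concentrations (DMSO stock diluted in EtOH). Settling to well bottom with rapid spinning around animal-vegetal axis scored by light microscopy over 15 min–20 h. Effective threshold concentration; duplicate measurements.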

Paracentrotus lividus [3] = test: Antimitotic activity in sea urchin embryo assessed as cleavage alteration exposed 8 to 15 mins after fertilization 45 to 55 mins before first mitotic cycle completion measured at 2.5 to 5.5 hrs post dose; type: functional
Summary of the method: (§1)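 Paracentrotus lividus eggs, fertilized in filtered seawater, cultured as monolayer (up to 2000 embryos/mL) at room temperature. Exposed 8–15 min post-fertilization to 2-fold decreasing concentrations (DMSO stock diluted in EtOH; final DMSO ≤0.05%, EtOH ≤1%). Cleavage alteration scored at 8-cell, arrest at early blastula stage (2.5–5.5 h). Effective threshold concentration reported; duplicate measurements.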

Paracentrotus lividus [4] = test: Antimitotic activity in sea urchin embryo assessed as cleavage arrest exposed 8 to 15 mins after fertilization 45 to 55 mins before first mitotic cycle completion measured at 2.5 to 5.5 hrs post dose; type: functional; summary of the method: as §1
[5] = Antiproliferative activity against human NCI60 cells at 10 uM after 48 hrs by SRB assay relative to control; type: functional; conditions: NCI60, 48 h, read-out: GI
Paracentrotus lividus [6] = test: In vivo microtubule destabilizing activity in sea urchin embryo assessed as tuberculate egg formation exposed 8 to 15 mins after fertilization 45 to 55 mins before first mitotic cycle completion measured at 2.5 to 5.5 hrs post dose; type: functional
Summary of the method: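 Paracentrotus lividus eggs from KCl-induced spawning, fertilized and cultured in filtered seawater at room temperature, up to 2000 embryos/mL. Compounds came from 10 mM DMSO stocks diluted 10-fold in 96% EtOH; tolerated solvent limits were 0.05% DMSO and 1% EtOH. Eggs were exposed to 2-fold decreasing concentrations and scored by light microscopy. The result is the effective threshold concentration, measured in duplicate.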

[7] = Antiproliferative activity against human OVCAR8 cells measured after 3 to 4 days by Celltiter-Glo luminescent cell viability assay; type: functional; conditions: OVCAR-8
[8] = Antiproliferative activity against human Caov3 cells measured after 96 hrs by Celltiter-Glo assay; type: functional, cell-based; conditions: Caov-3, 96 h
Summary of the method: (§2)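 Cells plated 24 h, then treated 96 h with 0.1% DMSO or concentrations […]; growth by CellTiter-Glo luminescence, normalized to DMSO control; IC50 from dose–response curves by logistic nonlinear regression; mean of three independent experiments.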

[9] = Antiproliferative activity against human MDA-MB-468 cells measured after 48 hrs by SRB assay; type: functional, cell-based; conditions: MDA-MB-468, 48 h
[10] = Antiproliferative activity against human MDA-MB-DYT2 cells measured after 96 hrs by Celltiter-Glo assay; type: functional, cell-based; summary of the method: as §2
[11] = Antiproliferative activity against human NCI-H1975 cells measured after 96 hrs by Celltiter-Glo assay; type: functional, cell-based; conditions: NCI-H1975, 96 h; summary of the method: as §2
[12] = Antiproliferative activity against human NCI60 cells measured after 48 hrs by SRB assay; type: functional; conditions: NCI60, 48 h
[13] = Antiproliferative activity against human MDA-MB-231 cells measured after 96 hrs by Celltiter-Glo assay; type: functional, cell-based; conditions: MDA-MB-231, 96 h; summary of the method: as §2
[14] = Antiproliferative activity against human MDA-MB-435 cells measured after 48 hrs by SRB assay; type: functional, cell-based; conditions: MDA-MB-435, 48 h
[15] = Antiproliferative activity against human MDA-MB-435 cells measured after 96 hrs by Celltiter-Glo assay; type: functional, cell-based; conditions: MDA-MB-435, 96 h; summary of the method: as §2
[16] = Antiproliferative activity against human TOV112D cells measured after 96 hrs by Celltiter-Glo assay; type: functional, cell-based; summary of the method: as §2
[17] = Antiproliferative activity against human MDA-MB-468 cells measured after 96 hrs by Celltiter-Glo assay; type: functional, cell-based; conditions: MDA-MB-468, 96 h; summary of the method: as §2
[18] = Antiproliferative activity against human NCI/ADR-RES cells measured after 3 to 4 days by Celltiter-Glo luminescent cell viability assay; type: functional
Paracentrotus lividus [19] = test: Antimitotic activity in early pluteus stage of sea urchin embryo assessed as growth inhibition of skeletal spicules at 1 uM; type: functional, tissue-based; conditions: Spicule
Summary of the method: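 P. lividus embryos (gametes by intracoelomic 0.5 M KCl, fertilized in filtered seawater, room temperature, paddle agitation 60 rpm); compound from 10 mM DMSO stock diluted 10-fold in 96% EtOH; growth of skeletal spicules scored by light microscopy at early pluteus stage.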

Structure (SMILES): COc1cccc(C2CC(=O)Nc3c(-c4cccc(F)c4)nsc32)c1 (configuration not stated)
- solubility [1]: Insoluble
- EC (Paracentrotus lividus [2]): >4 µM
- EC (Paracentrotus lividus [3]): 0.5 µM
- EC (Paracentrotus lividus [4]): 1 to 4 µM
- inhibition of growth at 10 µM [5]: 9.4%

Structure (SMILES): COc1cc(C2CC(=O)Nc3c(-c4ccc(Cl)cc4)nsc32)c(OC)c2c1OCO2 (configuration not stated)
- EC (Paracentrotus lividus [2]): >4 µM
- EC (Paracentrotus lividus [3]): >4 µM
- EC (Paracentrotus lividus [4]): >4 µM
- inhibition of growth at 10 µM [5]: 7.66%

Structure (SMILES): COc1ccc(-c2nsc3c2NC(=O)CC3c2ccc(Cl)cc2)cc1 (configuration not stated)
- EC (Paracentrotus lividus [2]): 1 µM
- EC (Paracentrotus lividus [3]): 0.1 µM
- EC (Paracentrotus lividus [4]): 0.2 µM
- inhibition of growth at 10 µM [5]: 15.7%

Structure (SMILES): COc1cccc(C2CC(=O)Nc3c(-c4ccc(F)cc4)nsc32)c1 (configuration not stated)
- EC (Paracentrotus lividus [2]): >4 µM
- EC (Paracentrotus lividus [3]): 1 µM
- Activity (Paracentrotus lividus [6]): Active
- EC (Paracentrotus lividus [4]): 4 µM
- inhibition of growth at 10 µM [5]: 15.1%

Structure (SMILES): COc1cc(C2CC(=O)Nc3c(-c4ccccc4)nsc32)cc2c1OCO2 (configuration not stated)
- EC (Paracentrotus lividus [2]): >4 µM
- EC (Paracentrotus lividus [3]): 4 µM
- EC (Paracentrotus lividus [4]): >4 µM
- inhibition of growth at 10 µM [5]: 4.6%

Structure (SMILES): COc1ccc(C2CC(=O)Nc3c(-c4cccc(F)c4)nsc32)cc1 (configuration not stated)
- EC (Paracentrotus lividus [2]): >4 µM
- EC (Paracentrotus lividus [3]): 2 µM
- EC (Paracentrotus lividus [4]): >4 µM
- inhibition of growth at 10 µM [5]: 5.3%

Structure (SMILES): O=C1CC(c2ccc3c(c2)OCO3)c2snc(-c3cccc(F)c3)c2N1 (configuration not stated)
- EC (Paracentrotus lividus [2]): >4 µM
- EC (Paracentrotus lividus [3]): 1 µM
- EC (Paracentrotus lividus [4]): 4 µM
- inhibition of growth at 10 µM [5]: 5.2%

Structure (SMILES): COc1ccc(-c2nsc3c2NC(=O)CC3c2ccc(F)cc2)cc1 (configuration not stated)
- GI50 [7]: 4010 nM
- IC50 [8]: > 2000 nM
- IC50 [9]: 2350 nM
- IC50 [10]: > 2000 nM
- EC (Paracentrotus lividus [2]): 0.1 µM
- IC50 [11]: > 2000 nM
- GI50 [12]: 3020 nM
- EC (Paracentrotus lividus [3]): 0.01 µM
- IC50 [13]: > 2000 nM
- EC (Paracentrotus lividus [4]): 0.05 µM
- IC50 [14]: 440 nM
- IC50 [15]: 1820 nM
- IC50 [16]: > 2000 nM
- IC50 [17]: 1850 nM
- GI50 [18]: 2110 nM

Structure (SMILES): COc1cc(C2CC(=O)Nc3c(-c4cccc(F)c4)nsc32)cc2c1OCO2 (configuration not stated)
- EC (Paracentrotus lividus [2]): >4 µM
- EC (Paracentrotus lividus [3]): 4 µM
- EC (Paracentrotus lividus [4]): >4 µM
- inhibition of growth at 10 µM [5]: 4.4%

Structure (SMILES): COc1cc(C2CC(=O)Nc3c(-c4cccc(F)c4)nsc32)c(OC)c2c1OCO2 (configuration not stated)
- EC (Paracentrotus lividus [2]): >4 µM
- EC (Paracentrotus lividus [3]): >4 µM
- EC (Paracentrotus lividus [4]): >4 µM

Structure (SMILES): COc1ccc(C2CC(=O)Nc3c(-c4ccc(F)cc4)nsc32)cc1 (configuration not stated)
- EC (Paracentrotus lividus [2]): >4 µM
- EC (Paracentrotus lividus [3]): 2 µM
- EC (Paracentrotus lividus [4]): >4 µM
- inhibition of growth at 10 µM [5]: 6.2%

Structure (SMILES): COc1cc(C2CC(=O)Nc3c(-c4ccc(F)cc4)nsc32)c(OC)c2c1OCO2 (configuration not stated)
- EC (Paracentrotus lividus [2]): >4 µM
- EC (Paracentrotus lividus [3]): >4 µM
- EC (Paracentrotus lividus [4]): >4 µM
- Activity (Paracentrotus lividus [19]): Active

Structure (SMILES): O=C1CC(c2ccsc2)c2snc(-c3ccc(Cl)cc3)c2N1 (configuration not stated)
- GI50 [7]: 3010 nM
- IC50 [8]: 1080 nM
- IC50 [9]: 291 nM
- IC50 [10]: > 2000 nM
- EC (Paracentrotus lividus [2]): 0.2 µM
- GI50 [12]: 1510 nM
- EC (Paracentrotus lividus [3]): 0.01 µM
- IC50 [13]: 1630 nM
- EC (Paracentrotus lividus [4]): 0.1 µM
- IC50 [14]: 260 nM
- IC50 [15]: 628 nM
- IC50 [16]: 1150 nM
- GI50 [18]: 364 nM

Structure (SMILES): O=C1CC(c2cccc(Cl)c2)c2snc(-c3ccc(F)cc3)c2N1 (configuration not stated)
- EC (Paracentrotus lividus [2]): >4 µM
- EC (Paracentrotus lividus [3]): 1 µM
- EC (Paracentrotus lividus [4]): 4 µM
- inhibition of growth at 10 µM [5]: 15.6%

Structure (SMILES): COc1ccc(-c2nsc3c2NC(=O)CC3c2cc3c(c(OC)c2OC)OCO3)cc1 (configuration not stated)
- EC (Paracentrotus lividus [2]): >5 µM
- EC (Paracentrotus lividus [3]): 0.2 µM
- Activity (Paracentrotus lividus [6]): Active
- EC (Paracentrotus lividus [4]): 2 µM
- inhibition of growth at 10 µM [5]: 26.9%

Structure (SMILES): COc1ccc(-c2nsc3c2NC(=O)CC3c2cccc(F)c2)cc1 (configuration not stated)
- GI50 [7]: 7540 nM
- IC50 [8]: > 2000 nM
- IC50 [9]: 1940 nM
- IC50 [10]: > 2000 nM
- EC (Paracentrotus lividus [2]): 0.2 µM
- IC50 [11]: > 2000 nM
- GI50 [12]: 4900 nM
- EC (Paracentrotus lividus [3]): 0.01 µM
- IC50 [13]: > 2000 nM
- EC (Paracentrotus lividus [4]): 0.05 µM
- IC50 [14]: 827 nM
- IC50 [15]: 1410 nM
- IC50 [16]: > 2000 nM
- IC50 [17]: 1410 nM
- GI50 [18]: 2960 nM
